Data reported in ChEMBL document CHEMBL4049407, “Positional Scanning Identifies the Molecular Determinants of a High Affinity Multi-Leucine Inhibitor for Furin and PACE4” (J Med Chem, 2017).
Active and inactive are the calls of the source. The rule behind the calls is not given here. Peptide text beside a SMILES is read from it. * marks the point of attachment. NH(4-amidinobenzyl) = N=C(N)c1ccc(CN*)cc1

How the values were obtained:
[1] = target: T1, Proprotein convertase subtilisin/kexin type 6 (Homo sapiens, UniProt P29122); assay: Inhibition of recombinant human PACE4 expressed in drosophila S2 cells using pyrGlu-Arg-Thr-Lys-Arg-7-amido-4-methylcoumarin as substrate after 60 mins by spectrofluorometry method; assay type: cell-based
T1 sequence (P29122 whole entry): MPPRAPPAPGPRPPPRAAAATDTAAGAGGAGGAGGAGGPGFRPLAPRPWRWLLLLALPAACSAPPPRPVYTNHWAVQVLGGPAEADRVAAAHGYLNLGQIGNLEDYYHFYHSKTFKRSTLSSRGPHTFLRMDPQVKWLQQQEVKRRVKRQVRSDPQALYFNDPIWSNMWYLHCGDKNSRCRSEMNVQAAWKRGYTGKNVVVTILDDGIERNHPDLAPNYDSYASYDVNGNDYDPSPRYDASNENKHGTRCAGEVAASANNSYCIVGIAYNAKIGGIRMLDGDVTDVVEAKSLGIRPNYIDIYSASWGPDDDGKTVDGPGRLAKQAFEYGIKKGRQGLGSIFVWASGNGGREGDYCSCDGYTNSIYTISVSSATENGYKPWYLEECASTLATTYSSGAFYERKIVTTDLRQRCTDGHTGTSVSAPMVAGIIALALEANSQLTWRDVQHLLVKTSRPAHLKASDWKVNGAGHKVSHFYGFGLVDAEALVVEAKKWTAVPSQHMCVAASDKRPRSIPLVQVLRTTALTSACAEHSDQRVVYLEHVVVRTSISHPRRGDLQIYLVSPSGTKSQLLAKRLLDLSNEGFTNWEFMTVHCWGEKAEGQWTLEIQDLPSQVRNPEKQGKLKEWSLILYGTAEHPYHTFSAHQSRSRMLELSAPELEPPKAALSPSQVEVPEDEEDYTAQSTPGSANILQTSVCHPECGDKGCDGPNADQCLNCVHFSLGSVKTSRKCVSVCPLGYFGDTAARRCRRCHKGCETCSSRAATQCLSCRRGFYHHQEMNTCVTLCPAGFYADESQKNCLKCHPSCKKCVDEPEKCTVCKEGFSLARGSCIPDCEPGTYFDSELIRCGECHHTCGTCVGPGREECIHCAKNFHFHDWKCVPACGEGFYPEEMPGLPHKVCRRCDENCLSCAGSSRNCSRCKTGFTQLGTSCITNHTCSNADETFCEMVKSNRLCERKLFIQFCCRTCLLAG
In short: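 Human recombinant purified PACE4 at 2 units/100 µL (20.18 nM), in 20 mM BisTris pH 6.5, 1 mM CaCl2, 1.8 mg/mL BSA. Substrate 100 µM, KM 4.035 µM. Inhibitor 1 nM to 10 µM; 60 min at 37°C. Fluorescence ex 370 / em 460 nm. Ki by Morrison tight-binding equation; three independent experiments, mean ± SD.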

[2] = target: Furin (Homo sapiens, UniProt P09958); assay: Inhibition of recombinant human furin expressed in drosophila S2 cells using pyrGlu-Arg-Thr-Lys-Arg-7-amido-4-methylcoumarin as substrate after 60 mins by spectrofluorometry method; assay type: cell-based
Furin, sequence (P09958 whole entry): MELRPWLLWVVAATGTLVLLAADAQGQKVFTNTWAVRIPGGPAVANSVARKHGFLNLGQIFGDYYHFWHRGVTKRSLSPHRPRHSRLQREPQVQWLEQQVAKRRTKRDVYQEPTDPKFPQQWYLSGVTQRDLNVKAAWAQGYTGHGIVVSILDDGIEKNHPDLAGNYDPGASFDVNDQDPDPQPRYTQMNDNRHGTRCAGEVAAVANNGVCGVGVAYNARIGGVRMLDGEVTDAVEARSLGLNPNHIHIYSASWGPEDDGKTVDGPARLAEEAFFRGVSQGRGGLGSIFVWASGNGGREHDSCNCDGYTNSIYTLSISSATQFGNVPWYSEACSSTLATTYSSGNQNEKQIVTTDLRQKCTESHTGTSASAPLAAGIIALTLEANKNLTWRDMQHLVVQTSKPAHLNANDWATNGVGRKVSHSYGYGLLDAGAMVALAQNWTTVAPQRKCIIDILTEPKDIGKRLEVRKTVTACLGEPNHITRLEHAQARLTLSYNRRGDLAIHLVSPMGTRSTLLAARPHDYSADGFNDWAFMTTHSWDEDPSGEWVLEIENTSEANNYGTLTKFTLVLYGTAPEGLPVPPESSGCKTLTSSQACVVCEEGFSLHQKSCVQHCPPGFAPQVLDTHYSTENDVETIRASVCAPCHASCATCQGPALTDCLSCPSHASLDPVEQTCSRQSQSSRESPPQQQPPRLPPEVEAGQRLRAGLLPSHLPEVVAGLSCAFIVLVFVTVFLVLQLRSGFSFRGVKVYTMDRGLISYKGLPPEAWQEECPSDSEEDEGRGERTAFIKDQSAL
In short: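 Human recombinant purified furin at 2 units/100 µL (0.54 nM), in 100 mM HEPES pH 7.5, 1 mM CaCl2, 1 mM β-mercaptoethanol, 1.8 mg/mL BSA. His-containing peptides run instead in 20 mM BisTris pH 6.5 with the same additives. Substrate 100 µM, KM 5.04 µM. Inhibitor 1 nM to 10 µM; 60 min at 37°C. Fluorescence ex 370 / em 460 nm. Ki by Morrison equation; triplicate experiments, mean ± SD.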

[3] = species on record: Homo sapiens; assay: Selectivity index, ratio of Ki for recombinant human furin expressed in drosophila S2 cells to Ki for recombinant human PACE4 expressed in drosophila S2 cells; assay type: cell-based
In short: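 Ratio Ki(furin)/Ki(PACE4). […] PACE4 buffer was BisTris pH 6.5; furin buffer was HEPES pH 7.5, or BisTris pH 6.5 for His peptides. Ki fitted by Morrison equation from three independent experiments.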

[4] = test system: DU-145; assay: Antiproliferative activity against human DU145 cells assessed as reduction in metabolic activity at 25 to 100 uM after 72 hrs by MTT assay; assay type: functional, cell-based
In short: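 First-pass MTT screen of each library peptide on DU145 cells (RPMI 1640, 5% FBS, 1500 cells/well, poly-L-lysine plates). Peptides added 24 h after seeding at 25, 50 and 100 µM in fresh serum medium for 72 h. MTT 1 mg/mL for 4 h; 2-propanol HCl solubilisation. Activity normalised to water vehicle. Mean ± SEM of at least two independent experiments.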

Row | SMILES | Ki [1] [nM] | Ki [2] [nM] | Ratio Ki [3] | Activity [4]
1 | CC(=O)N[C@@H](CC(C)C)C(=O)N[C@@H](CC(C)C)C(=O)N[C@@H](CC(C)C)C(=O)N[C@@H](CO)C(=O)N[C@@H](CCCNC(=N)N)C(=O)N[C@H](C(=O)N[C@@H](CCCCN)C(=O)NCc1ccc(C(=N)N)cc1)C(C)C (Ac-LLLSRVK-{NH(4-amidinobenzyl)}) | 2 | 4 | 2 | inactive
2 | CSCC[C@H](NC(=O)[C@H](CC(C)C)NC(=O)[C@H](CC(C)C)NC(=O)[C@H](CC(C)C)NC(C)=O)C(=O)N[C@@H](CCCNC(=N)N)C(=O)N[C@H](C(=O)N[C@@H](CCCCN)C(=O)NCc1ccc(C(=N)N)cc1)C(C)C (Ac-LLLMRVK-{NH(4-amidinobenzyl)}) | 3.7 | 3.4 | 0.9 | inactive
3 | CC(=O)N[C@@H](CC(C)C)C(=O)N[C@@H](CC(C)C)C(=O)N[C@@H](CCCNC(=N)N)C(=O)N[C@@H](CC(C)C)C(=O)N[C@@H](CCCNC(=N)N)C(=O)N[C@H](C(=O)N[C@@H](CCCCN)C(=O)NCc1ccc(C(=N)N)cc1)C(C)C (Ac-LLRLRVK-{NH(4-amidinobenzyl)}) | 0.9 | 0.5 | 0.6 | inactive
4 | CC(=O)N[C@@H](CC(C)C)C(=O)N[C@@H](CC(C)C)C(=O)N[C@@H](CC(=O)O)C(=O)N[C@@H](CC(C)C)C(=O)N[C@@H](CCCNC(=N)N)C(=O)N[C@H](C(=O)N[C@@H](CCCCN)C(=O)NCc1ccc(C(=N)N)cc1)C(C)C (Ac-LLDLRVK-{NH(4-amidinobenzyl)}) | 140 | 140 | 1 | inactive
5 | CC(=O)N[C@@H](CC(C)C)C(=O)N[C@@H](Cc1cnc[nH]1)C(=O)N[C@@H](CC(C)C)C(=O)N[C@@H](CC(C)C)C(=O)N[C@@H](CCCNC(=N)N)C(=O)N[C@H](C(=O)N[C@@H](CCCCN)C(=O)NCc1ccc(C(=N)N)cc1)C(C)C (Ac-LHLLRVK-{NH(4-amidinobenzyl)}) | 3 | 4.7 | 1.6 | inactive
6 | CC(=O)N[C@@H](CC(C)C)C(=O)N[C@@H](CC(C)C)C(=O)N[C@@H](CC(C)C)C(=O)NCC(=O)N[C@@H](CCCNC(=N)N)C(=O)N[C@H](C(=O)N[C@@H](CCCCN)C(=O)NCc1ccc(C(=N)N)cc1)C(C)C (Ac-LLLGRVK-{NH(4-amidinobenzyl)}) | 18 | 12 | 0.7 | inactive
7 | CC(=O)N[C@@H](CC(C)C)C(=O)N[C@@H](CC(C)C)C(=O)N[C@@H](CC(C)C)C(=O)N[C@@H](C)C(=O)N[C@@H](CCCNC(=N)N)C(=O)N[C@H](C(=O)N[C@@H](CCCCN)C(=O)NCc1ccc(C(=N)N)cc1)C(C)C (Ac-LLLARVK-{NH(4-amidinobenzyl)}) | 4 | 5 | 1.3 | inactive
8 | CC(=O)N[C@@H](CC(C)C)C(=O)N[C@@H](CC(C)C)C(=O)N[C@@H](CC(C)C)C(=O)N[C@@H](CCCNC(=N)N)C(=O)N[C@@H](CCCNC(=N)N)C(=O)N[C@H](C(=O)N[C@@H](CCCCN)C(=O)NCc1ccc(C(=N)N)cc1)C(C)C (Ac-LLLRRVK-{NH(4-amidinobenzyl)}) | 0.2 | 0.7 | 3.5 | inactive
9 | CC(=O)N[C@@H](CC(C)C)C(=O)N[C@@H](CC(C)C)C(=O)N[C@@H](CC(C)C)C(=O)N[C@@H](Cc1cnc[nH]1)C(=O)N[C@@H](CCCNC(=N)N)C(=O)N[C@H](C(=O)N[C@@H](CCCCN)C(=O)NCc1ccc(C(=N)N)cc1)C(C)C (Ac-LLLHRVK-{NH(4-amidinobenzyl)}) | 0.4 | 0.9 | 2.3 | inactive
10 | CC(=O)N[C@@H](CC(C)C)C(=O)N[C@@H](C)C(=O)N[C@@H](CC(C)C)C(=O)N[C@@H](CC(C)C)C(=O)N[C@@H](CCCNC(=N)N)C(=O)N[C@H](C(=O)N[C@@H](CCCCN)C(=O)NCc1ccc(C(=N)N)cc1)C(C)C (Ac-LALLRVK-{NH(4-amidinobenzyl)}) | 2 | 1.5 | 0.8 | inactive
11 | CC(=O)N1CCC[C@H]1C(=O)N[C@@H](CC(C)C)C(=O)N[C@@H](CC(C)C)C(=O)N[C@@H](CC(C)C)C(=O)N[C@@H](CCCNC(=N)N)C(=O)N[C@H](C(=O)N[C@@H](CCCCN)C(=O)NCc1ccc(C(=N)N)cc1)C(C)C (Ac-PLLLRVK-{NH(4-amidinobenzyl)}) | 3 | 1.1 | 0.4 | inactive
12 | CC(=O)N[C@@H](CC(C)C)C(=O)N[C@@H](CC(C)C)C(=O)N[C@@H](CC(C)C)C(=O)N[C@@H](CCCCN)C(=O)N[C@@H](CCCNC(=N)N)C(=O)N[C@H](C(=O)N[C@@H](CCCCN)C(=O)NCc1ccc(C(=N)N)cc1)C(C)C (Ac-LLLKRVK-{NH(4-amidinobenzyl)}) | 2 | 0.9 | 0.5 | inactive
13 | CC(=O)N[C@@H](CC(C)C)C(=O)N[C@@H](CC(N)=O)C(=O)N[C@@H](CC(C)C)C(=O)N[C@@H](CC(C)C)C(=O)N[C@@H](CCCNC(=N)N)C(=O)N[C@H](C(=O)N[C@@H](CCCCN)C(=O)NCc1ccc(C(=N)N)cc1)C(C)C (Ac-LNLLRVK-{NH(4-amidinobenzyl)}) | 4 | 1 | 0.3 | inactive
14 | CC(=O)N[C@@H](C)C(=O)N[C@@H](CC(C)C)C(=O)N[C@@H](CC(C)C)C(=O)N[C@@H](CC(C)C)C(=O)N[C@@H](CCCNC(=N)N)C(=O)N[C@H](C(=O)N[C@@H](CCCCN)C(=O)NCc1ccc(C(=N)N)cc1)C(C)C (Ac-ALLLRVK-{NH(4-amidinobenzyl)}) | 1.5 | 3 | 2 | inactive
15 | CC(=O)N[C@@H](CC(C)C)C(=O)N[C@@H](CCCNC(=N)N)C(=O)N[C@@H](CC(C)C)C(=O)N[C@@H](CC(C)C)C(=O)N[C@@H](CCCNC(=N)N)C(=O)N[C@H](C(=O)N[C@@H](CCCCN)C(=O)NCc1ccc(C(=N)N)cc1)C(C)C (Ac-LRLLRVK-{NH(4-amidinobenzyl)}) | 0.4 | 0.5 | 1.3 | inactive
16 | CC(=O)N[C@@H](CC(C)C)C(=O)N[C@@H](Cc1ccc(O)cc1)C(=O)N[C@@H](CC(C)C)C(=O)N[C@@H](CC(C)C)C(=O)N[C@@H](CCCNC(=N)N)C(=O)N[C@H](C(=O)N[C@@H](CCCCN)C(=O)NCc1ccc(C(=N)N)cc1)C(C)C (Ac-LYLLRVK-{NH(4-amidinobenzyl)}) | 4 | 3 | 0.8 | inactive
17 | CC(=O)N[C@@H](CC(C)C)C(=O)N[C@@H](CCC(N)=O)C(=O)N[C@@H](CC(C)C)C(=O)N[C@@H](CC(C)C)C(=O)N[C@@H](CCCNC(=N)N)C(=O)N[C@H](C(=O)N[C@@H](CCCCN)C(=O)NCc1ccc(C(=N)N)cc1)C(C)C (Ac-LQLLRVK-{NH(4-amidinobenzyl)}) | 3 | 2.3 | 0.8 | inactive
